In the library only some 2.3% were active in any assay of this set; here they are far more common.
Arr AP2 block: inhibitors of human beta-arrestin and AP2 interaction; AID 504490; FITC-arrestin peptide / GST-AP2 beads, flow cytometry; AP2 beta2 appendage carries R879A mutation; 340,000 compounds, 0.31% hits; inhibition, % at 10 µM;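 active = inhibition above a set limit, near 3 SD of compounds lacking own fluorescence, cut at about 54% in these data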;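 note: plate controls were DMSO wells for no effect and 5 µM unlabelled arrestin peptide for full effect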
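System: GST-AP2 R879A glutathione beads; medium: PBS, Tween 20 0.05%, BSA 0.1%; reagent: fluorescein-tagged arrestin peptide at 50 nM final; schedule: pre-incubation 12 min, peptide binding 1 h, room temperature; detection: flow cytometry, FL1 (488/535 nm); read-out: inhibition as reduced fluorescein signal on beads, percent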
MEKK2 mut-MEK5: signal of MEK5 binding to mutant human MEKK2 PB1 domain. 290,000 compounds, 0.35% hits. AID 1530. percent response, % at 10 µM. bead flow cytometry, Alexa488-MEK5 binding to MEKK2 mutant; in the data active = percent response above about 24%, passing the limit was not always enough
MEKK3 PB1 HTS: raises or lowers MEK5 binding to the human MEKK3 PB1 domain; bead-based flow cytometry, Alexa488-MEK5 binding to MEKK3; actives lie on both sides; 0 = blocked by unlabeled MEK5, 100 = vehicle; 290,000 compounds, 1.4% hits; AID 1529; Q99759; binding response (% of control), % at 10 µM;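 active = binding response more than 3 SD above or below the average of its plate-row segment, actives on both sides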;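 note: Alexa488 bead fluorescence after subtracting the streptavidin-only scavenger bead signal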
Target sequence (Q99759 whole entry, looked up, the tested form may be a part): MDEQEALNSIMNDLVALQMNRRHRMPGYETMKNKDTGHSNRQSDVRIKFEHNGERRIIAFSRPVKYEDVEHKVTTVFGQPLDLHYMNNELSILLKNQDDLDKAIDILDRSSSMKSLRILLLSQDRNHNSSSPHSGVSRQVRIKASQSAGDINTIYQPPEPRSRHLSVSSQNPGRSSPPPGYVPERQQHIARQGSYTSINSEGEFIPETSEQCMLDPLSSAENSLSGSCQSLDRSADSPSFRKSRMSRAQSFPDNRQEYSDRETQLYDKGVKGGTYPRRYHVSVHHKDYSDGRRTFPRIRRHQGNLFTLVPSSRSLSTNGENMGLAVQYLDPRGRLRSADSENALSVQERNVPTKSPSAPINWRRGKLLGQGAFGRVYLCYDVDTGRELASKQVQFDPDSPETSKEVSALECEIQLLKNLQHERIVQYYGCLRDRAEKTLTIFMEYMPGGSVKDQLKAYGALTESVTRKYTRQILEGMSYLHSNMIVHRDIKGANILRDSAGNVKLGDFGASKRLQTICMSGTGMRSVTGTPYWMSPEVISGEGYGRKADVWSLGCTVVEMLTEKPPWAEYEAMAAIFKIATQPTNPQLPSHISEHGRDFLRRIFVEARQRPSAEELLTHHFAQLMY
MEKK2wt PB1 HTS: raises or lowers MEK5 binding to wildtype human MEKK2 PB1 domain | bead flow cytometry, Alexa488-MEK5 binding to MEKK2 WT; actives lie on both sides | binding response (% of control), % at 10 µM | 290,000 compounds, 1.1% hits | AID 1531; in the data active = binding response below about 67% or above about 130%
MEKK2wt confirm: raises or lowers MEK5 binding to wildtype human MEKK2, retest; bead flow cytometry, Alexa488-MEK5 binding to MEKK2 WT; actives lie on both sides; AID 1892; binding response (% of control), % at 10 µM; 5,900 compounds, 2.4% hits; shares compounds with MEKK3 PB1 HTS; in the data active = binding response below about 16% or above about 210%; inactive = in between
MEKK2mut confirm: signal of MEK5 binding to mutant human MEKK2, retest. shares compounds with MEKK3 PB1 HTS. bead flow cytometry, Alexa488-MEK5 binding to MEKK2 mutant. percent response, % at 10 µM. 5,900 compounds, 2% hits; in the data active = percent response mostly above about 71%, no sharp cut-off; inactive = mostly below about 38%;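 note: higher means compound restores mutant binding toward wildtype level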
MEKK3-MEK5 inh: MEKK3-MEK5 PB1 inhibition, single concentration confirmation. shares compounds with MEKK3 PB1 HTS. bead flow cytometry, Alexa488-MEK5 binding to MEKK3; hits give low values. binding response (% of control), % at 10 µM. 5,900 compounds, 1.8% hits. AID 1894;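 active = binding response below 72% of control, or above a set upper limit, though filed actives all read lower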;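 note: 100% = DMSO only wells and 0% = binding blocked by excess unlabeled MEK5; lower values mean stronger disruption of MEK5 binding to MEKK3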
* marks the source's active call; other numbers are inactive results; [ ] = remark or other dose.

Results for Cc1ccc(NC(=O)/C(Cl)=C/c2ccccc2)cc1C ?
Arr AP2 block: 8; MEKK2 mut-MEK5: 1; MEKK3 PB1 HTS: 105; MEKK2wt PB1 HTS: 114

How did c1ccc(C(=C2CCCO2)c2ccccc2)cc1 do in these assays?
Arr AP2 block: 37

How did CCC(C)N=C1SCC(C)(/C=N/O)S1 (configuration not stated) do in these assays?
Arr AP2 block: 0; MEKK2 mut-MEK5: 6; MEKK3 PB1 HTS: 128*; MEKK2wt PB1 HTS: 135*; MEKK2wt confirm: 91; MEKK2mut confirm: -5; MEKK3-MEK5 inh: 95

How did CCOC(=O)c1[nH]c(C)c(CC(C)C)c1C do in these assays?
Arr AP2 block: 13; MEKK2 mut-MEK5: -9; MEKK3 PB1 HTS: 87; MEKK2wt PB1 HTS: 89

What do the screens show for `COc1ccc(CC(=O)N2CCN=C2SCc2ccc([N+](=O)[O-])cc2)cc1`?
Arr AP2 block: 31; MEKK2 mut-MEK5: 3; MEKK3 PB1 HTS: 130*; MEKK2wt PB1 HTS: 118; MEKK2wt confirm: 95; MEKK2mut confirm: -4; MEKK3-MEK5 inh: 99

Results for N#Cc1nc(-c2ccccc2)oc1NCCN1CCCCC1 ?
Arr AP2 block: -7; MEKK2 mut-MEK5: -21; MEKK3 PB1 HTS: 2.0*[inhibitor]; MEKK2wt PB1 HTS: 3.0*[inhibitor]; MEKK2wt confirm: 108; MEKK2mut confirm: 2; MEKK3-MEK5 inh: 104

How did O=C(CNc1ccccc1)N/N=C/c1ccc([N+](=O)[O-])cc1 do in these assays?
MEKK2 mut-MEK5: 0; MEKK3 PB1 HTS: 134*; MEKK2wt PB1 HTS: 106; MEKK2wt confirm: 100; MEKK2mut confirm: 3; MEKK3-MEK5 inh: 102

What do the screens show for `COc1ccc([N+](=O)[O-])cc1NS(=O)(=O)c1cccc(C(=O)O)c1`?
Arr AP2 block: 9; MEKK2 mut-MEK5: -16; MEKK3 PB1 HTS: 82; MEKK2wt PB1 HTS: 87

How did CN1CCN(c2ccccc2NC(=O)c2ccc(-c3ccc(Cl)cc3Cl)o2)CC1 do in these assays?
Arr AP2 block: 28; MEKK2 mut-MEK5: 30; MEKK3 PB1 HTS: 104; MEKK2wt PB1 HTS: 156*; MEKK2wt confirm: 145; MEKK2mut confirm: 18; MEKK3-MEK5 inh: 106

Results for Cc1nnc(SCC(=O)NCc2ccco2)[nH]c1=O ?
Arr AP2 block: 6; MEKK2 mut-MEK5: 7; MEKK3 PB1 HTS: 133*; MEKK2wt PB1 HTS: 135*; MEKK2wt confirm: 104; MEKK2mut confirm: 3; MEKK3-MEK5 inh: 102

How did COc1ccc(CNC(=O)Cn2cc(C)c(=O)[nH]c2=O)cc1 do in these assays?
Arr AP2 block: -8

What do the screens show for `CCc1nnc(NC(=O)COC(=O)c2cc(OC)cc(OC)c2)s1`?
Arr AP2 block: 17

Results for CCC12OC(=N)C(C#N)(C1C)C(C#N)(C#N)C(c1ccccc1)O2 (configuration not stated) ?
Arr AP2 block: 0; MEKK2 mut-MEK5: 0; MEKK3 PB1 HTS: 141*; MEKK2wt PB1 HTS: 109; MEKK2wt confirm: 108; MEKK2mut confirm: 3; MEKK3-MEK5 inh: 103

Results for O=C(NCc1csc2ccccc12)Nc1cc(Cl)cc(Cl)c1 ?
Arr AP2 block: 21; MEKK2 mut-MEK5: 29; MEKK3 PB1 HTS: 123; MEKK2wt PB1 HTS: 138*; MEKK2wt confirm: 106; MEKK2mut confirm: -4; MEKK3-MEK5 inh: 98

What do the screens show for `CCC(CC)n1[nH]c(=O)cc1N`?
Arr AP2 block: 5; MEKK2 mut-MEK5: 11; MEKK3 PB1 HTS: 128*; MEKK2wt PB1 HTS: 124; MEKK2wt confirm: 95; MEKK2mut confirm: -4; MEKK3-MEK5 inh: 98

How did CN(C(=O)COC(=O)c1ccccc1SCC(=O)N1CCCC1)C1CCS(=O)(=O)C1 (configuration not stated) do in these assays?
Arr AP2 block: -8; MEKK2 mut-MEK5: 3; MEKK3 PB1 HTS: 102; MEKK2wt PB1 HTS: 106

Results for COc1cc(O)c(C(CC(=O)N2CCCCC2)c2ccc3c(c2)OCO3)c(OC)c1 (configuration not stated) ?
Arr AP2 block: 1; MEKK2 mut-MEK5: 4; MEKK3 PB1 HTS: 122; MEKK2wt PB1 HTS: 140*; MEKK2wt confirm: 102; MEKK2mut confirm: -1; MEKK3-MEK5 inh: 103

What do the screens show for `Cc1cc(NS(C)(=O)=O)c(=O)n(Cc2cccc(F)c2)c1`?
Arr AP2 block: -17; MEKK2 mut-MEK5: 8; MEKK3 PB1 HTS: 98; MEKK2wt PB1 HTS: 20*[inhibitor]; MEKK2wt confirm: 102; MEKK2mut confirm: -1; MEKK3-MEK5 inh: 102

What do the screens show for `CCOC(=O)c1c(O)c2cc(Cl)ccc2n(CC)c1=O`?
Arr AP2 block: 5; MEKK2 mut-MEK5: -1; MEKK3 PB1 HTS: 97; MEKK2wt PB1 HTS: 101

How did CCc1ccc(N(CC(=O)Nc2ccccc2C(=O)N2CCOCC2)S(C)(=O)=O)cc1 do in these assays?
Arr AP2 block: 6; MEKK2 mut-MEK5: 0; MEKK3 PB1 HTS: 104; MEKK2wt PB1 HTS: 106

Results for COc1ccc(C)cc1S(=O)(=O)NC(C)C(=O)Nc1ccc2c(c1)OCO2 (configuration not stated) ?
Arr AP2 block: 19; MEKK2 mut-MEK5: -2; MEKK3 PB1 HTS: 101; MEKK2wt PB1 HTS: 99

What do the screens show for `COc1ccc(NS(=O)(=O)c2cccc(C(=O)NCC(c3cccs3)N3CCOCC3)c2)cc1` (configuration not stated)?
Arr AP2 block: 21

Results for CSc1nc(Cl)cc(N2CCOCC2)n1 ?
Arr AP2 block: 1; MEKK2 mut-MEK5: -2; MEKK3 PB1 HTS: 100; MEKK2wt PB1 HTS: 102

What do the screens show for `CCN(CC)c1ccc2cc(-c3nnc(-c4ccccc4)o3)c(=O)oc2c1`?
Arr AP2 block: -26; MEKK2 mut-MEK5: -3; MEKK3 PB1 HTS: 89; MEKK2wt PB1 HTS: 60*[inhibitor]; MEKK2wt confirm: 75; MEKK2mut confirm: -14; MEKK3-MEK5 inh: 94

What do the screens show for `O=C(NCc1nnc(SCC(=O)N2CCN(c3ccccc3)CC2)o1)c1c(F)cccc1F`?
Arr AP2 block: 13; MEKK2 mut-MEK5: 3; MEKK3 PB1 HTS: 98; MEKK2wt PB1 HTS: 104

How did COc1ccc(C2/C(=C(/O)c3ccc(C)cc3)C(=O)C(=O)N2C)c(OC)c1 (configuration not stated) do in these assays?
Arr AP2 block: 12; MEKK2 mut-MEK5: 6; MEKK3 PB1 HTS: 104; MEKK2wt PB1 HTS: 110
